Source: paper PMC7551138 (Alzheimer's & Dementia : Translational Research & Clinical …, 2020)

Columns and labels:
[1] = test system: healthy elderly subjects; test: Visual analogue scales; assay type: in vivo, human; conditions: 22 mg b.i.d. intranasal 7 days; vs placebo, mean (confidence interval)
Outline: (§1)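 NeuroCart tests were repeated over time during the 7-day b.i.d. intranasal dosing: eye movements, N-back with 3 working-memory-load conditions, pharmaco-EEG, and 100-mm VAS (Bond and Lader mood/alertness/calmness; nausea). In the 22 mg cohort, EEG at 30 min and 3 h post-dose was dropped. Analysis was mixed-model ANOVA (treatment, time, treatment×time fixed; subject random; baseline covariate), giving LSM difference versus placebo with CI.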

[2] = test system: healthy elderly subjects; test: N‐back test; assay type: in vivo, human; conditions: vs placebo, mean (confidence interval)
Outline: as §1

[3] = test system: healthy elderly subjects; test: Visual verbal learning test; assay type: in vivo, human; conditions: for VVLT Delayed word recall correct / VVLT Delayed word recognition RT correct / VVLT Delayed word recognition correct / VVLT Word recall correct 1 / VVLT Word recall correct 2 / VVLT Word recall correct 3: vs placebo, mean (confidence interval)
Outline: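 Thirty words were shown repeatedly, with immediate recall after each presentation. After 30 min, delayed recall and recognition among distractor words were tested. This test was not repeated within a day. Analysis was mixed-model ANOVA (treatment, day, treatment×day fixed; subject random), giving LSM difference versus placebo with CI.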

[4] = test system: healthy elderly subjects; test: Pharmaco‐electroencephalography; assay type: in vivo, human; conditions: for EEG Delta Fz‐Cz closed (uV^2/Hz) / EEG Delta Fz‐Cz open (uV^2/Hz) / EEG Delta Pz‐O1 closed (uV^2/Hz) / EEG Delta Pz‐O1 open (uV^2/Hz) / EEG Delta Pz‐O2 closed (uV^2/Hz) / EEG Delta Pz‐O2 open (uV^2/Hz): vs placebo, mean (confidence interval)
Outline: as §1

[5] = test system: healthy elderly subjects; test: PK‐PD analysis, nonlinear mixed‐effect modeling of adaptive tracking; assay type: in vivo, human
Outline: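 Nonlinear mixed-effects PK-PD modelling used plasma and CSF data from this study plus earlier first-in-human data. Oral comparator data were dose-corrected. […] models linked plasma concentration of the active cleavage product to adaptive tracking, testing direct-effect, turnover and effect-compartment forms. Inter-individual and inter-occasion variability were assessed. Covariates were added stepwise at p<0.01, then removed by backward elimination at p<0.001. Emax and EC50 (mg/L) are given with 95% CI.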

[6] = intranasal 20.0 mg/kg; cited from earlier work
[7] = cited from earlier work
[8] = 5.5 mg b.i.d. intranasal 7 days

COc1ccc2c3c1O[C@H]1C[C@@H](OC(=O)c4ccccc4)C=C[C@@]31CCN(C)C2 [Gln‐1062]
VAS Mood [1]: −0.68 (−3.66, 2.29) P = 0.6455 mm | N‐back corr‐incorr/total 1 [2, 8]: 0.026 (−0.026, 0.078) P = 0.3186 | N‐back corr‐incorr/total 2 [2, 8]: −0.002 (−0.068, 0.064) P = 0.9575 | N‐back mean RT 2 back [2, 8]: −45.6 (−99.3, 8.2) P = 0.0944 msec | N‐back corr‐incorr/total 1 ([2]; 11 mg b.i.d. intranasal 7 days): 0.027 (−0.023, 0.076) P = 0.2811 | N‐back corr‐incorr/total 2 ([2]; 11 mg b.i.d. intranasal 7 days): −0.016 (−0.081, 0.049) P = 0.6231 | N‐back mean RT 1 back ([2]; 11 mg b.i.d. intranasal 7 days): 6.1 (−39.6, 51.8) P = 0.7893 msec | N‐back corr‐incorr/total 1 ([2]; 22 mg b.i.d. intranasal 7 days): 0.020 (−0.029, 0.069) P = 0.4242 | N‐back corr‐incorr/total 2 ([2]; 22 mg b.i.d. intranasal 7 days): 0.036 (−0.028, 0.099) P = 0.2661 | N‐back mean RT 1 back ([2]; 22 mg b.i.d. intranasal 7 days): −24.4 (−67.1, 18.3) P = 0.2558 msec | N‐back mean RT 2 back ([2]; 22 mg b.i.d. intranasal 7 days): −71.4 (−126.4,−16.3) P = 0.0123 msec | VVLT Delayed word recall correct [3, 8]: 0.36 (−2.02, 2.73) P = 0.7624 | VVLT Delayed word recognition RT correct [3, 8]: −49.93 (−166.97, 67.10) P = 0.3944 msec | VVLT Delayed word recognition correct [3, 8]: −2.60 (−6.60, 1.40) P = 0.1967 | VVLT Word recall correct 1 [3, 8]: 0.36 (−1.31, 2.03) P = 0.6635 | VVLT Word recall correct 2 [3, 8]: −0.45 (−2.44, 1.55) P = 0.6545 | VVLT Word recall correct 3 [3, 8]: −0.12 (−2.42, 2.17) P = 0.9136 | VVLT Delayed word recall correct ([3]; 11 mg b.i.d. intranasal 7 days): −0.73 (−3.15, 1.70) P = 0.5486 | VVLT Delayed word recognition RT correct ([3]; 11 mg b.i.d. intranasal 7 days): −30.91 (−150.24, 88.41) P = 0.6041 msec | VVLT Delayed word recognition correct ([3]; 11 mg b.i.d. intranasal 7 days): −2.19 (−6.24, 1.87) P = 0.2825 | VVLT Word recall correct 1 ([3]; 11 mg b.i.d. intranasal 7 days): 0.62 (−1.07, 2.32) P = 0.4608 | VVLT Word recall correct 2 ([3]; 11 mg b.i.d. intranasal 7 days): −0.63 (−2.65, 1.40) P = 0.5370 | VVLT Word recall correct 3 ([3]; 11 mg b.i.d. intranasal 7 days): −0.89 (−3.23, 1.44) P = 0.4444 | VVLT Delayed word recall correct ([3]; 22 mg b.i.d. intranasal 7 days): 0.48 (−1.89, 2.86) P = 0.6838 | VVLT Delayed word recognition RT correct ([3]; 22 mg b.i.d. intranasal 7 days): −120.03 (−237.07,−3.00) P = 0.0447 msec | VVLT Delayed word recognition correct ([3]; 22 mg b.i.d. intranasal 7 days): −0.43 (−4.43, 3.57) P = 0.8291 | VVLT Word recall correct 1 ([3]; 22 mg b.i.d. intranasal 7 days): −0.12 (−1.79, 1.54) P = 0.8816 | VVLT Word recall correct 2 ([3]; 22 mg b.i.d. intranasal 7 days): −0.01 (−2.00, 1.99) P = 0.9959 | VVLT Word recall correct 3 ([3]; 22 mg b.i.d. intranasal 7 days): 0.99 (−1.30, 3.29) P = 0.3883 | effects on VVLT, eye movements and VAS mood, calmness, alertness and nausea ([3]; compared with placebo): No significant and consistent effects | EEG Delta Fz‐Cz closed (uV^2/Hz) [4, 8]: −1.8% (−30.4%, 38.5%) P = 0.9140 | EEG Delta Fz‐Cz open (uV^2/Hz) [4, 8]: −13.6% (−35.0%, 14.8%) P = 0.3010 | EEG Delta Pz‐O1 closed (uV^2/Hz) [4, 8]: −3.1% (−36.1%, 46.9%) P = 0.8765 | EEG Delta Pz‐O1 open (uV^2/Hz) [4, 8]: −12.9% (−39.4%, 25.1%) P = 0.4391 | EEG Delta Pz‐O2 closed (uV^2/Hz) [4, 8]: −13.4% (−39.2%, 23.5%) P = 0.4151 | EEG Delta Pz‐O2 open (uV^2/Hz) [4, 8]: 3.1% (−23.8%, 39.4%) P = 0.8382 | EEG Delta Fz‐Cz closed (uV^2/Hz) ([4]; 11 mg b.i.d. intranasal 7 days): −14.8% (−37.6%, 16.4%) P = 0.3023 | EEG Delta Fz‐Cz open (uV^2/Hz) ([4]; 11 mg b.i.d. intranasal 7 days): −2.5% (−25.2%, 27.0%) P = 0.8435 | EEG Delta Pz‐O1 closed (uV^2/Hz) ([4]; 11 mg b.i.d. intranasal 7 days): −12.4% (−41.5%, 31.2%) P = 0.5079 | EEG Delta Pz‐O1 open (uV^2/Hz) ([4]; 11 mg b.i.d. intranasal 7 days): −5.4% (−33.6%, 34.6%) P = 0.7474 | EEG Delta Pz‐O2 closed (uV^2/Hz) ([4]; 11 mg b.i.d. intranasal 7 days): −0.4% (−28.5%, 38.7%) P = 0.9799 | EEG Delta Pz‐O2 open (uV^2/Hz) ([4]; 11 mg b.i.d. intranasal 7 days): 3.7% (−21.2%, 36.6%) P = 0.7851 | EEG delta power at the frontal and parietal locations ([4]; 22 mg): significantly decreased | EEG Delta Fz‐Cz closed (uV^2/Hz) ([4]; 22 mg b.i.d. intranasal 7 days): −19.8% (−35.7%,−0.1%) P = 0.0495 | EEG Delta Fz‐Cz open (uV^2/Hz) ([4]; 22 mg b.i.d. intranasal 7 days): −30.1% (−48.3%,−5.3%) P = 0.0235 | EEG Delta Pz‐O1 closed (uV^2/Hz) ([4]; 22 mg b.i.d. intranasal 7 days): −27.4% (−46.1%,−2.1%) P = 0.0369 | EEG Delta Pz‐O1 open (uV^2/Hz) ([4]; 22 mg b.i.d. intranasal 7 days): −29.1% (−45.3%,−8.0%) P = 0.0126 | EEG Delta Pz‐O2 closed (uV^2/Hz) ([4]; 22 mg b.i.d. intranasal 7 days): −21.5% (−35.1%, −5.0%) P = 0.0154 | EEG Delta Pz‐O2 open (uV^2/Hz) ([4]; 22 mg b.i.d. intranasal 7 days): −16.5% (−33.4%, 4.8%) P = 0.1128 | maximum increase (Emax) of adaptive tracking ([5]; direct effect model on galantamine plasma concentration, 95% CI 1.15–5.90): 1.91 | concentration resulting in half of the maximum (EC50), adaptive tracking ([5]; galantamine plasma concentration, direct effect model, by drug dosed): 0.0231 µg/mL | blood‐to‐brain ratio [6]: 10.2 mg/kg | tolerability compared with 16 mg oral galantamine and other ChEIs ([7]; 22 mg): better tolerated | sustained attention (adaptive tracking) and verbal memory (VVLT) ([7]; 5.5, 11, 22, 33 and 44 mg): dose‐dependent improvements
